Measured values taken from ChEMBL document CHEMBL5321273, “Bicyclic Peptide Library Screening for the Identification of Gαi Protein Modulators” (J Med Chem, 2023).
Values belong to the compound of their own block, whether it stands above or below them. The source made the active and inactive calls. No cut-off for these calls is given here.

How the values were obtained:
[1] = target: T1, Guanine nucleotide-binding protein G(i) subunit alpha-1 (Homo sapiens, UniProt P63096); assay: Binding affinity to N-terminal 6His-tagged GDP-bound Galphai1 (unknown origin) expressed in Escherichia coli BL21 (DE3) assessed as dissociation constant by SPR analysis
How it was run: (§1)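 SPR: Gαi1 loaded with GDP or GMPPNP immobilized on sensor chip by amine coupling; peptides flowed over at varying concentrations; KD determined. Reverse orientation (peptide immobilized, protein flowed) also run.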

HeLa [2] = assay: Modulation of Galphai in forskolin-stimulated human HeLa cells assessed as adenylyl cyclase mediated decrease in cAMP level at 2.5 to 10 uM incubated for 30 mins by BRET analysis relative to control; assay type: cell-based; conditions: dose 2.5-10 µM
How it was run: (§2)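 HeLa cells in DMEM/10% FBS transfected with Gαi(C351I) or pcDNA plus modified CAMYEL cAMP BRET sensor; replated 40K/well; peptide (10, 5, 2.5 μM final, assay buffer pH 8.0) 30 min RT; 100 μM IBMX + 10 μM CTZ added, luminescence 7 min; then Fsk, BRET 15 min; AUC normalized to no-peptide; triplicates.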

HeLa [3] = assay: Modulation of Galphai in isoproterenol-stimulated human HeLa cells assessed as effect on cAMP level at 2.5 to 5 uM incubated for 30 mins by BRET analysis relative to control; assay type: cell-based; conditions: dose 2.5-5 µM
How it was run: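 CAMYEL BRET in HeLa cells transfected with β2-AR plus modified CAMYEL; peptide (10, 5, 2.5 μM final) 30 min RT in pH 8.0 assay buffer; IBMX 100 μM + CTZ 10 μM, 7 min read; isoproterenol added, BRET 15 min; AUC normalized to untreated; triplicates.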

[4] = target: T1, Guanine nucleotide-binding protein G(i) subunit alpha-1; assay: Binding affinity to N-terminal 6His-tagged GMPPNP-bound Galphai1 (unknown origin) expressed in Escherichia coli BL21 (DE3) assessed as dissociation constant by SPR analysis; how it was run: as §1
NG108-15 [5] = assay: Modulation of Galphai in DADLE/forskolin-stimulated NG108-15 cell membrane expressing human beta2-AR co-expressing […] receptor assessed as decrease in cAMP level at 10 uM relative to control; assay type: cell membranes; set-up: scale not given: the % may be the effect or the level left
How it was run: (§3)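 Cell-free AC assay on membranes from NG108–15 hybrid cells stably expressing human β2-AR; peptides 10 μM; cAMP production stimulated with Fsk or Fsk + DADLE; read by ELISA; values as percent of untreated control; n = 3, SD.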

HeLa [6] = assay: Cytotoxicity against human HeLa cells assessed as reduction in cell viability upto 80 uM incubated for overnight by MTT assay; assay type: toxicity, cell-based
NG108-15 [7] = assay: Modulation of Galphai in forskolin-stimulated NG108-15 cell membrane expressing human beta2-AR co-expressing […] receptor assessed as increase in cAMP level at 10 uM relative to control; assay type: cell membranes; how it was run: as §3
NG108-15 [8] = assay: Modulation of Galphai in forskolin/DADLE-stimulated NG108-15 cell membrane expressing human beta2-AR co-expressing mu-opioid receptor assessed as increase in cAMP level at 10 uM relative to control; assay type: cell membranes; how it was run: as §3
HeLa [9] = assay: Modulation of Galphai in forskolin-stimulated human HeLa cells assessed as adenylyl cyclase mediated increase in cAMP level at 2.5 uM incubated for 30 mins by BRET analysis relative to control; assay type: cell-based; how it was run: as §2
HeLa [10] = assay: Modulation of Galphai in human HeLa cells assessed as hetero-trimer reassociation by measuring decrease in free Galphai monomer level at 2.5 uM incubated for 30 mins by BRET analysis; assay type: cell-based; conditions: filed as modulator
How it was run: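 Gβγ release BRET: HeLa cells transfected with Venus-Gβ, Gγ and Rluc8-Gαi (500 ng each); peptide 2.5 μM 30 min RT; CTZ 10 μM added; BRET ratio from emission scan, AUC normalized to no-peptide; n = 3, S.E.M.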

HeLa [11] = assay: Modulation of Galphai in human HeLa cells assessed as hetero-trimer reassociation by measuring effect on phosphorylated Akt level at 2.5 uM incubated for 30 mins by immunoblotting analysis; assay type: cell-based
[12] = Stability in human plasma at 1 mM measured upto 180 mins by HPLC analysis; assay type: ADME, cell-free; conditions: 3 h, 1000 µM
HeLa [13] = assay: Modulation of Galphai in human HeLa cells assessed as hetero-trimer reassociation by measuring effect on total Akt level at 2.5 uM incubated for 30 mins by immunoblotting analysis; assay type: cell-based
HeLa [14] = assay: Modulation of Galphai in human HeLa cells assessed as hetero-trimer reassociation by measuring decrease in free G-beta/gamma dimer level at 2.5 uM incubated for 30 mins by BRET analysis; assay type: cell-based; conditions: filed as modulator
How it was run: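 Free Gβγ BRET using Rluc-fused GRK3ct as biosensor in HeLa cells; 30 min incubation with 2.5 μM peptide or none; BRET signal normalized to untreated; n = 3, S.E.M., one-way ANOVA.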

HeLa [15] = assay: Modulation of Galphai in human HeLa cells assessed as hetero-trimer reassociation by measuring effect on total ERK level at 2.5 uM incubated for 30 mins by immunoblotting analysis; assay type: cell-based
HeLa [16] = assay: Modulation of Galphai in human HeLa cells assessed as increase in cAMP level at 2.5 uM incubated for 30 mins followed by forskolin stimulation measured after 30 mins by TR-FRET analysis relative to control; assay type: cell-based; conditions: filed as modulator, time 60.0 min
How it was run: (§4)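 Endpoint intracellular cAMP by TR-FRET (LANCE Ultra cAMP kit) in HeLa cells incubated with a range of peptide concentrations, then Fsk-stimulated or unstimulated; cAMP quantified against a cAMP standard curve.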

HeLa [17] = assay: Modulation of Galphai in human HeLa cells assessed as hetero-trimer reassociation by measuring effect on phosphorylated ERK level at 2.5 uM incubated for 30 mins by immunoblotting analysis; assay type: cell-based
[18] = Modulation of Galphai in human HeLa cells assessed as increase in cAMP level incubated for 30 mins followed by forskolin stimulation measured after 30 mins by TR-FRET analysis; assay type: cell-based; conditions: 0.5 h; how it was run: as §4

T1 sequence (P63096 whole entry): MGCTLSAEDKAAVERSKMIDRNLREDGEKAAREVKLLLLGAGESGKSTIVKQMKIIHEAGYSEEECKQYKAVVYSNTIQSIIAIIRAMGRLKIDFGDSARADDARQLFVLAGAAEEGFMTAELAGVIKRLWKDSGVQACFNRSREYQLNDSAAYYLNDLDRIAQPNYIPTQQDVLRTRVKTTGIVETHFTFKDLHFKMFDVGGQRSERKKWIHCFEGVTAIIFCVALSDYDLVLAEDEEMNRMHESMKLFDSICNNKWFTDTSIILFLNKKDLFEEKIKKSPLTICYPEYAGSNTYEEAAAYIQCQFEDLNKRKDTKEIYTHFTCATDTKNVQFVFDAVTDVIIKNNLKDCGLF

Kd [1]: 5 µM
Kd [4]: 0.71 µM
Activity (NG108-15 [5]; filed as modulator): 40%
SMILES: NCCCC[C@H](NC(=O)[C@@H]1CNC(=O)c2cc3cc(c2)C(=O)N[C@H](Cc2cccc4ccccc24)C(=O)N[C@H](Cc2ccccc2)C(=O)N2CCC[C@@H]2C(=O)N[C@@H](CCCNC3=O)C(=O)N2CCC[C@@H]2C(=O)N[C@H](CCCCN)C(=O)N2CCC[C@@H]2C(=O)N[C@@H](Cc2ccc(O)cc2)C(=O)N1)C(N)=O
Activity (HeLa [2]; filed as modulator): Active
Activity (HeLa [3]): inactive
Activity (HeLa [6]): Non-Toxic

Activity (NG108-15 [7]): inactive
Activity [1]: inactive
Activity (NG108-15 [8]): inactive
Activity (NG108-15 [5]): inactive
SMILES: CC[C@H](C)[C@@H]1NC(=O)c2cc3cc(c2)C(=O)NC[C@@H](C(=O)N[C@@H](CCCCN)C(N)=O)NC(=O)[C@H](Cc2c[nH]c4ccccc24)NC(=O)[C@@H](Cc2ccc4ccccc4c2)NC(=O)[C@@H](C(C)C)NC(=O)[C@H](CCCNC3=O)NC(=O)[C@@H](CC(N)=O)NC(=O)[C@@H](CC(C)C)NC1=O
Activity (HeLa [2]): inactive
Activity (HeLa [6]): Non-Toxic
Activity (HeLa [9]): inactive

Stability [12]: Stable
Activity (NG108-15 [7]): 30%
Kd [1]: 25.5 µM
Activity (NG108-15 [8]; in the assay text read “delta-opioid receptor” for “mu-opioid receptor”): 30%
IC50 [18]: 6.92 µM
SMILES: CC[C@H](C)[C@@H]1NC(=O)[C@@H](Cc2cccc3ccccc23)NC(=O)c2cc3cc(c2)C(=O)NC[C@@H](C(=O)N[C@@H](CCCCN)C(N)=O)NC(=O)[C@@H](C)NC(=O)[C@@H](Cc2ccccc2)NC(=O)[C@H](CCCNC(=N)N)NC(=O)[C@H](C)NC(=O)[C@@H](CCCNC3=O)NC(=O)[C@@H](C(C)C)NC(=O)[C@@H](Cc2ccccc2)NC1=O
Activity (HeLa [10]): Active
Activity (HeLa [11]): inactive
Activity (HeLa [13]): inactive
Activity (HeLa [14]): Active
Activity (HeLa [15]): inactive
Activity (HeLa [3]): inactive
Activity (HeLa [16]): Active
Activity (HeLa [6]): Non-Toxic
Activity (HeLa [17]): inactive
Activity (HeLa [9]): 10%

Kd [1]: 24.7 µM
SMILES: N=C(N)NCCC[C@@H]1NC(=O)CNC(=O)[C@H](CO)NC(=O)c2cc3cc(c2)C(=O)NC[C@@H](C(=O)N[C@@H](CCCCN)C(N)=O)NC(=O)[C@@H](Cc2cccc4ccccc24)NC(=O)[C@H](Cc2ccc(O)cc2)NC(=O)[C@@H](CCCCN)NC(=O)[C@@H](Cc2cccc4ccccc24)NC(=O)[C@H](CCCNC3=O)NC1=O
Activity (HeLa [2]; filed as modulator): Active
Activity (HeLa [6]): Non-Toxic
